The structures appear in SMILES notation.

The first assay deals with Rattus norvegicus. Briefly: Ability to protect Sprague-Dawley male rats against maximal electroshock-induced seizures (MES) intraperitoneally; Inhibition at 12.5 mg/kg. The class given is functional. As to conditions: ip, route intraperitoneal. The essentials:
(§1)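 Male Sprague-Dawley rats dosed with compound as a solution or fine dispersion in water or 5% methylcellulose, then given maximal electroshock. Protection means abolition of the hind-limb extensor component.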
(In general: Protection in the maximal electroshock model is a classic sign of anticonvulsant action.)
In general, inhibition in vivo refers to the share of the control response that was lost under treatment. Lower therefore signals little suppression. Turning to `CN(C)c1ncnc2c1ncn2-c1ccccc1`, the inhibition in vivo at 12.5 mg/kg stood at 0%.

For the next assay, the system named is Rattus norvegicus. Briefly: Ability to protect Sprague-Dawley male rats against maximal electroshock-induced seizures (MES) intraperitoneally. Inhibition at 25 mg/kg. The conditions noted are these: ip, route intraperitoneal. The class given is functional. The essentials: as §1
`CC(C)N(C)c1ncnc2c1ncn2Cc1ccccc1` registered an inhibition in vivo at 25 mg/kg of 17%.
The same measure, in the same setting: the figure for `c1ccc(Cn2cnc3c(N4CCC4)ncnc32)cc1` is 17%.
Still for that read-out and setting: the value for `COc1ccc(Cn2cnc3c(N(C)C)ncnc32)cc1` was 0%.
Still for that read-out and setting: the value for `CN(C)c1ncnc2c1ncn2Cc1ccccc1Cl` was 84%.
`CN(C)c1ncnc2c1ncn2Cc1cccc([N+](=O)[O-])c1`: 25 mg/kg produced 17% inhibition in vivo.
Still for that read-out and setting: the value for `CN(C)c1ncnc2c1ncn2Cc1ccc(F)cc1` was 33%; that for `C[C@H](c1ccccc1)n1cnc2c(N(C)C)ncnc21` was 33%; that for `C[C@@H](c1ccccc1)n1cnc2c(N(C)C)ncnc21` was 33%.
Compound `Oc1ncnc2c1ncn2Cc1ccccc1` yielded an inhibition in vivo at 25 mg/kg of 17%.
`CN(C)c1ncnc2c1ncn2CC1CCCCC1`: the inhibition in vivo at 25 mg/kg is 0%.
`c1ccc(Cn2cnc3c(Nc4ccccc4)ncnc32)cc1`: the inhibition in vivo at 25 mg/kg was 0%.
The same measure, in the same setting: the value for `Cc1ccc(Cn2cnc3c(N(C)C)ncnc32)cc1` was 0%; that for `CN(C=O)c1ncnc2c1ncn2Cc1ccccc1` was 0%; that for `CN(C)c1ncnc2c1ncn2Cc1ccc(Cl)c(Cl)c1` was 0%.
The same measure, in the same setting: the value for `CN(C)c1ncnc2c1ncn2Cc1cccc(OCc2ccccc2)c1` was 33%; that for `OCCNc1ncnc2c1ncn2Cc1ccccc1` was 84%; that for `CN(C)c1ncnc2c1ncn2Cc1cccc(O)c1` was 0%.
On the same count and under the same terms, the figure for `CN(C)c1ncnc2c1ncn2Cc1ccc(Cl)cc1` is 0%; for `CN(C)c1ncnc2c1ncn2Cc1ccc(C#N)cc1` it is 0%.
As for `COc1ccccc1Cn1cnc2c(N(C)C)ncnc21`, the inhibition in vivo at 25 mg/kg stood at 0%.
`CN(C)c1ncnc2c1ncn2CCc1ccccc1`: the inhibition in vivo at 25 mg/kg worked out at 33%.
For `CN(C)c1ncnc2c1ncn2Cc1ccc([N+](=O)[O-])cc1`, the inhibition in vivo at 25 mg/kg was 0%.
On the same count and under the same terms, the figure for `CN(c1ncnc2c1ncn2Cc1ccccc1)C1CCCC1` is 17%; for `CN(C)c1ncnc2c1ncn2Cc1cccc(C#N)c1` it is 17%.
Still for that read-out and setting: the figure for `CN(C)c1ncnc2c1ncn2C` is 33%.
Same read-out and setting: the value for `CN(C)c1ncnc2c1ncn2Cc1ccc(O)cc1` was 0%.
Turning to `CSc1ncnc2c1ncn2Cc1ccccc1` [9-BENZYL-6-METHYLSULFANYL-9H-PURINE], the inhibition in vivo at 25 mg/kg is 30%.
Same read-out and setting: the value for `Nc1ncnc2c1ncn2Cc1ccccc1` [9-BENZYL-9H-ADENINE] was 33%; that for `c1ccc(Cn2cnc3cncnc32)cc1` [9-BENZYL-9H-PURINE] was 33%.

The subject of another assay is Rattus norvegicus. Put plainly: Protective effects in maximal electroshock induced seizures in rats following i.p. administration. The class given is functional. The conditions noted are these: ip. The essentials: (§2)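 Male Sprague-Dawley rats, compound given orally or ip as a solution or fine dispersion in water or 5% methylcellulose before maximal electroshock. ED50 is the dose protecting 50% against hind-limb extension, by the Miller–Tainter method. Either ≥12 animals per dose at four doses (with standard error) or three doses with six animals per point.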
Broadly, the ED50 is the dose that gives a 50% effect, or the effect in half of the subjects. A high value points to weaker potency. Consider `CN(C)c1ncnc2c1ncn2Cc1cccs1`, for which it took a dose of 10 mg/kg to reach the 50% effect level (ED50).
The same measure, in the same setting: the value for `Cc1ccccc1Cn1cnc2c(N(C)C)ncnc21` was 9 mg/kg; that for `CCN(C)c1ncnc2c1ncn2Cc1ccccc1` was 8 mg/kg.
`CN(C)c1ncnc2c1ncn2Cc1ccc(N)cc1` came in with a median effective dose (ED50) of 25 mg/kg.
Turning to `CN(C)c1ncnc2c1ncn2Cc1cccc(I)c1`, the ED50 came to 11 mg/kg.
In turn, `CN(C)c1ncnc2c1ncn2Cc1cccc(Cl)c1` had an ED50 of 4.5 mg/kg.
On the same count and under the same terms, the figure for `CN(C)c1ncnc2c1ncn2Cc1ccco1` is 18 mg/kg; for `CN(C)c1ncnc2c1ncn2Cc1cc(Cl)cc(Cl)c1` it is 7 mg/kg.
Same read-out and setting: the figure for `CNc1ncnc2c1ncn2Cc1ccccc1` is 5 mg/kg.
Still for that read-out and setting: the figure for `CN(C)c1ncnc2c1ncn2Cc1ccccc1` is 6 mg/kg; for `CN(C)c1ncnc2c1ncn2Cc1ccccc1F` it is 8.8 mg/kg; for `CN(C)c1ncnc2c1ncn2Cc1cccc(F)c1` it is 8.4 mg/kg.
For the compound `Cc1cccc(Cn2cnc3c(N(C)C)ncnc32)c1`, the ED50 stood at 25 mg/kg.
On the same count and under the same terms, the figure for `c1ccc(Cn2cnc3c(NC4CC4)ncnc32)cc1` is 8.6 mg/kg; for `CN(C)c1ncnc2c1ncn2Cc1ccccc1[N+](=O)[O-]` it is 25 mg/kg; for `CN(C)c1ncnc2c1ncn2Cc1ccccc1N` it is 20 mg/kg.
On the same count and under the same terms, the figure for `CN(C)c1ncnc2c1ncn2Cc1cccc(C(F)(F)F)c1` is 12 mg/kg.
With `CN(C)c1ncnc2c1ncn2Cc1cccc(Br)c1`, the ED50 was 13 mg/kg.
For `COc1cccc(Cn2cnc3c(N(C)C)ncnc32)c1`, it took a dose of 12.5 mg/kg to reach the 50% effect level (ED50).
Still for that read-out and setting: the value for `COc1ncnc2c1ncn2Cc1ccccc1` [9-BENZYL-6-METHOXY-9H-PURINE] was 10 mg/kg; that for `O=C1NC(=O)C(c2ccccc2)(c2ccccc2)N1` [PHENYTOIN] was 9.6 mg/kg.

The species entered for the next assay is Rattus norvegicus. Briefly: Ability to protect Sprague-Dawley male rats against maximal electroshock-induced seizures (MES) perorally. The class given is functional. The conditions noted are these: po. The procedure, abridged: as §2
The compound `CCN(C)c1ncnc2c1ncn2Cc1ccccc1` yielded an ED50 of 30 mg/kg.
Still for that read-out and setting: the value for `CN(C)c1ncnc2c1ncn2Cc1cccc(Cl)c1` was 18 mg/kg; that for `CNc1ncnc2c1ncn2Cc1ccccc1` was 12 mg/kg; that for `CN(C)c1ncnc2c1ncn2Cc1ccccc1` was 12 mg/kg.
Still for that read-out and setting: the figure for `COc1ncnc2c1ncn2Cc1ccccc1` [9-BENZYL-6-METHOXY-9H-PURINE] is 21 mg/kg; for `O=C1NC(=O)C(c2ccccc2)(c2ccccc2)N1` [PHENYTOIN] it is 20 mg/kg.

In another assay the test system is Rattus norvegicus. Put plainly: Ability to protect Sprague-Dawley male rats against maximal electroshock-induced seizures (MES) per orally; Inhibition at 25 mg/kg. The class given is functional. The conditions noted are these: po. The essentials: as §1
`OCCNc1ncnc2c1ncn2Cc1ccccc1`: testing at 25 mg/kg gave an inhibition in vivo of 17%.
